Source: publication PMC6637745 (Journal of medicinal chemistry, 2018)

Tests used:
[1] = target: 5-HT1A-1E; assay: NIMH-PDSP binding affinity panel; settings: read-out: affinity
[2] = target: 5-HT2A-2C; assay: NIMH-PDSP binding affinity panel; settings: read-out: affinity
[3] = target: 5-HT3-7; assay: NIMH-PDSP binding affinity panel; settings: read-out: affinity
[4] = target: A (adenosine); assay: NIMH-PDSP binding affinity panel; settings: read-out: affinity
[5] = target: α1A-1C; assay: NIMH-PDSP binding affinity panel; settings: read-out: affinity
[6] = target: α2A-2C; assay: NIMH-PDSP binding affinity panel; settings: read-out: affinity
[7] = target: β1–3; assay: NIMH-PDSP binding affinity panel; settings: read-out: affinity
[8] = target: AMPA; assay: NIMH-PDSP binding affinity panel; settings: read-out: affinity
[9] = target: BZP (benzodiazepine); assay: NIMH-PDSP binding affinity panel; settings: read-out: affinity
[10] = target: Ca+ channel; assay: NIMH-PDSP binding affinity panel; settings: read-out: affinity
[11] = target: CB1, CB2; assay: NIMH-PDSP binding affinity panel; settings: read-out: affinity; CB1, CB2 cannabinoid
[12] = target: D1-D5; assay: NIMH-PDSP binding affinity panel; settings: read-out: affinity; D1-D5 dopamine
[13] = target: DAT (Homo sapiens, UniProt Q01959); assay: NIMH-PDSP binding affinity panel
[14] = target: DOR (Homo sapiens, UniProt P41143); assay: NIMH-PDSP binding affinity panel
Sequence of DOR (P41143 whole entry): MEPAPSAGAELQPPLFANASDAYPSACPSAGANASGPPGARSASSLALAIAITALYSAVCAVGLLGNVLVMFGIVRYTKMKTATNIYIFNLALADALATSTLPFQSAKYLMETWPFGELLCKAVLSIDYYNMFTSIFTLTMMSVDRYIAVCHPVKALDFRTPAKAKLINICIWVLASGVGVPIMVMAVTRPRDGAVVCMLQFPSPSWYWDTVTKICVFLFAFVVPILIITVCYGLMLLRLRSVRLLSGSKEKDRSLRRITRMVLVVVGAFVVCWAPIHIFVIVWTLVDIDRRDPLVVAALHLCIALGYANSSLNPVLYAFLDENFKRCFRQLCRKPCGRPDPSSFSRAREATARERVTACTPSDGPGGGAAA

[15] = target: H1 (Homo sapiens, UniProt P35367); assay: NIMH-PDSP binding affinity panel
[16] = target: HERG (Homo sapiens, UniProt Q12809); assay: NIMH-PDSP binding affinity panel
Sequence of HERG (Q12809 whole entry): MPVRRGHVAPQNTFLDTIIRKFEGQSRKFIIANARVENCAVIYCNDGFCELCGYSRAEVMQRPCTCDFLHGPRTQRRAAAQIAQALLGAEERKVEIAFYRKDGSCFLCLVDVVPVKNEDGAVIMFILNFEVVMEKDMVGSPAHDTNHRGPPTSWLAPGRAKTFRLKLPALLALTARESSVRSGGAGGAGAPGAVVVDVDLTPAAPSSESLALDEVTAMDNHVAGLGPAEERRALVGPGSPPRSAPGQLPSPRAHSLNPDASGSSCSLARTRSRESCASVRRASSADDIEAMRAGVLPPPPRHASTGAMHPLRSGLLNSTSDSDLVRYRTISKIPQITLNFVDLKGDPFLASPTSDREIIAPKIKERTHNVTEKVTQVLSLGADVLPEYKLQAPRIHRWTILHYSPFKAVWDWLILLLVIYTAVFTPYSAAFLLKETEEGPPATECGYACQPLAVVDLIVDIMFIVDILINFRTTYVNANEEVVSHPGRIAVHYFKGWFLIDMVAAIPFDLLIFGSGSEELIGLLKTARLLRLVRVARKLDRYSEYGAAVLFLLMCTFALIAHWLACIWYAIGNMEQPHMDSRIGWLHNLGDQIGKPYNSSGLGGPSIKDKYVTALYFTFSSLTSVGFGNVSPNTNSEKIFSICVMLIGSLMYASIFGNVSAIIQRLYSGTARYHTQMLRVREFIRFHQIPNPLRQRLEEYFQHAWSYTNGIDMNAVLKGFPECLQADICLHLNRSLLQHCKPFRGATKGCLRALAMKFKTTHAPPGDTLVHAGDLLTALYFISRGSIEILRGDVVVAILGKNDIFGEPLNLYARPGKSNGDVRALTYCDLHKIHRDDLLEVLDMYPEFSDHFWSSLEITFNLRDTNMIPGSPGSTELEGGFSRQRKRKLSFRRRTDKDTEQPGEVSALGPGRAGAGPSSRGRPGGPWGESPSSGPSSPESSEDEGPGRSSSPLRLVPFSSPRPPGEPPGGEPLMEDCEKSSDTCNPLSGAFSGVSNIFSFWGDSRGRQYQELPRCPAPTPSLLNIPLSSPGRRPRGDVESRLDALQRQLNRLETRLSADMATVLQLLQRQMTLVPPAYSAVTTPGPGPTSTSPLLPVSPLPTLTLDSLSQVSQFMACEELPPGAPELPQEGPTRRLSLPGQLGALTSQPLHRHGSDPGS

[17] = target: GABA; assay: NIMH-PDSP binding affinity panel; settings: read-out: affinity
[18] = target: EP (prostanoid receptors); assay: NIMH-PDSP binding affinity panel; settings: read-out: affinity
[19] = target: I; assay: NIMH-PDSP binding affinity panel; settings: read-out: affinity
[20] = target: KOP (Homo sapiens, UniProt P41145); assay: NIMH-PDSP binding affinity panel
Sequence of KOP (P41145 whole entry): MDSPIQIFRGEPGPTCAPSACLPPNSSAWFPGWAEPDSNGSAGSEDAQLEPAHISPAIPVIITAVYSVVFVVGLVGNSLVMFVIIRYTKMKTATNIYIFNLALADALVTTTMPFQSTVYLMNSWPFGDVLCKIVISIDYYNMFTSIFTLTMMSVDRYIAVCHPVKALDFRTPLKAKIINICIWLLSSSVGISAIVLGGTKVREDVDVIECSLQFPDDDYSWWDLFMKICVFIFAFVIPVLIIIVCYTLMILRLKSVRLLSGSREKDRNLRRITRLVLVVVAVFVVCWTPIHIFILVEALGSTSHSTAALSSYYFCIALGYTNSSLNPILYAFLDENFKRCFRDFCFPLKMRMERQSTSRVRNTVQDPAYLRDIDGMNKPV

[21] = target: KA (kainate); assay: NIMH-PDSP binding affinity panel; settings: read-out: affinity
[22] = target: M (muscarinic); assay: NIMH-PDSP binding affinity panel; settings: read-out: affinity
[23] = target: mGluR; assay: NIMH-PDSP binding affinity panel; settings: read-out: affinity, metabotropic glutamate receptors
[24] = target: MDR1 (Homo sapiens, UniProt P08183); assay: NIMH-PDSP binding affinity panel
[25] = target: NET (Homo sapiens, UniProt P23975); assay: NIMH-PDSP binding affinity panel
Sequence of NET (P23975 whole entry): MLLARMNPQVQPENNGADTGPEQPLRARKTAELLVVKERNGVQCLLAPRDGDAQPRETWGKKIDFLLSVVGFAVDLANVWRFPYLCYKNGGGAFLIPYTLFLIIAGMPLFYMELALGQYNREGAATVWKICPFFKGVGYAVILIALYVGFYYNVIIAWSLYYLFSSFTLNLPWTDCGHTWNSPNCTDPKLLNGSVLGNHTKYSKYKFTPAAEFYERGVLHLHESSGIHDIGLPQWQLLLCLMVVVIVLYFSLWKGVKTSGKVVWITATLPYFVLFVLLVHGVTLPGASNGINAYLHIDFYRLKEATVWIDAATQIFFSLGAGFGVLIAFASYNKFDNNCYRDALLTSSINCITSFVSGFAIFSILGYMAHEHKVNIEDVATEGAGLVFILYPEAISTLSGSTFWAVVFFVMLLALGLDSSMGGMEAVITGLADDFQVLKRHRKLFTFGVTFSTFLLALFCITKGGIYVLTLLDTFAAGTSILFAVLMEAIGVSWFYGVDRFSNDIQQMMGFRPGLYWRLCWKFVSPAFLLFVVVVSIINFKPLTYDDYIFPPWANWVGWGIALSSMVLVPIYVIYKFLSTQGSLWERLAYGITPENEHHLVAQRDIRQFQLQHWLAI

[26] = target: NK (neurokinin); assay: NIMH-PDSP binding affinity panel; settings: read-out: affinity
[27] = target: NMΔA; assay: NIMH-PDSP binding affinity panel; settings: read-out: affinity
[28] = target: NOP (Homo sapiens, UniProt P41146); assay: NIMH-PDSP binding affinity panel
[29] = target: NT (neurotrophin); assay: NIMH-PDSP binding affinity panel; settings: read-out: affinity
[30] = target: oxytocin (Homo sapiens, UniProt P30559); assay: NIMH-PDSP binding affinity panel
Sequence of oxytocin (P30559 whole entry): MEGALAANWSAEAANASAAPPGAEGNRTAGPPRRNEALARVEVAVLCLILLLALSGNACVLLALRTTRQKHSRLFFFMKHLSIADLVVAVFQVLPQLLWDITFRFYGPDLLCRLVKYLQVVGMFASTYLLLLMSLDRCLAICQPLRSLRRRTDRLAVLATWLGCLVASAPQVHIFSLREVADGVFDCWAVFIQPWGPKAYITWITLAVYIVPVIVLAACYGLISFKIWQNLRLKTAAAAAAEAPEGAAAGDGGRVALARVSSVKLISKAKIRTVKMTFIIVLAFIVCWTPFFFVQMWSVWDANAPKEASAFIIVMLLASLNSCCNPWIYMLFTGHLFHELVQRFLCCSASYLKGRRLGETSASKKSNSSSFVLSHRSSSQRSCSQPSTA

[31] = target: PBR (Homo sapiens, UniProt P30536); assay: NIMH-PDSP binding affinity panel
Sequence of PBR (P30536 whole entry, species assumed): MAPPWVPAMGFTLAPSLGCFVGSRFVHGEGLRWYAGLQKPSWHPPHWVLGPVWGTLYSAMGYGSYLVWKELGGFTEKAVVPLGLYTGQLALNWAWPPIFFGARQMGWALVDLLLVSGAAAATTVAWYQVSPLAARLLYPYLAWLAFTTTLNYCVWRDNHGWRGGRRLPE

[32] = target: PKC; assay: NIMH-PDSP binding affinity panel; settings: read-out: affinity, protein kinase C
[33] = target: SERT (Homo sapiens, UniProt P31645); assay: NIMH-PDSP binding affinity panel
Sequence of SERT (P31645 whole entry, species assumed): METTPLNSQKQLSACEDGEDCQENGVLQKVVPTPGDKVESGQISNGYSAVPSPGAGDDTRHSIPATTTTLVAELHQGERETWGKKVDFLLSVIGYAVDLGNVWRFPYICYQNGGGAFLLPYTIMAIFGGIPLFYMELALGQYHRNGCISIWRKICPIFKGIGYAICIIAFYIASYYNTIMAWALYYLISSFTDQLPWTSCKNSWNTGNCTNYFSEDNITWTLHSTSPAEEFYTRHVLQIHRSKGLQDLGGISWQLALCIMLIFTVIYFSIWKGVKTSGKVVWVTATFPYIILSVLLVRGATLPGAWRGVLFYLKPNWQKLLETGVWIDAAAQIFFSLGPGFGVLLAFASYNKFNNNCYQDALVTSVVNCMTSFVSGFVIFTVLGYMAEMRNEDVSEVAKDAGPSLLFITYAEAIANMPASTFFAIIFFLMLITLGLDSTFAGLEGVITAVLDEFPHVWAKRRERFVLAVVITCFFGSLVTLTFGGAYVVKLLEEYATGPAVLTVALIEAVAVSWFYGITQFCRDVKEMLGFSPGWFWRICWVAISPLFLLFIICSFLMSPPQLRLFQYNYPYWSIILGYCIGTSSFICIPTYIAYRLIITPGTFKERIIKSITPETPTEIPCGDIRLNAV

[34] = target: σ2 (Homo sapiens, UniProt Q5BJF2); assay: NIMH-PDSP binding affinity panel
Sequence of σ2 (Q5BJF2 whole entry): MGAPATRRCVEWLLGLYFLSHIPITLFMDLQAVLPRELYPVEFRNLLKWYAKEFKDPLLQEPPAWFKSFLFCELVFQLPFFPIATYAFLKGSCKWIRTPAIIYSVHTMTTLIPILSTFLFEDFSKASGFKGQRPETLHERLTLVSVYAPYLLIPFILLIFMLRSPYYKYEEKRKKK

[35] = target: Na + channel; assay: NIMH-PDSP binding affinity panel; settings: read-out: affinity
[36] = target: smoothened (Homo sapiens, UniProt Q99835); assay: NIMH-PDSP binding affinity panel
Sequence of smoothened (Q99835 28-787): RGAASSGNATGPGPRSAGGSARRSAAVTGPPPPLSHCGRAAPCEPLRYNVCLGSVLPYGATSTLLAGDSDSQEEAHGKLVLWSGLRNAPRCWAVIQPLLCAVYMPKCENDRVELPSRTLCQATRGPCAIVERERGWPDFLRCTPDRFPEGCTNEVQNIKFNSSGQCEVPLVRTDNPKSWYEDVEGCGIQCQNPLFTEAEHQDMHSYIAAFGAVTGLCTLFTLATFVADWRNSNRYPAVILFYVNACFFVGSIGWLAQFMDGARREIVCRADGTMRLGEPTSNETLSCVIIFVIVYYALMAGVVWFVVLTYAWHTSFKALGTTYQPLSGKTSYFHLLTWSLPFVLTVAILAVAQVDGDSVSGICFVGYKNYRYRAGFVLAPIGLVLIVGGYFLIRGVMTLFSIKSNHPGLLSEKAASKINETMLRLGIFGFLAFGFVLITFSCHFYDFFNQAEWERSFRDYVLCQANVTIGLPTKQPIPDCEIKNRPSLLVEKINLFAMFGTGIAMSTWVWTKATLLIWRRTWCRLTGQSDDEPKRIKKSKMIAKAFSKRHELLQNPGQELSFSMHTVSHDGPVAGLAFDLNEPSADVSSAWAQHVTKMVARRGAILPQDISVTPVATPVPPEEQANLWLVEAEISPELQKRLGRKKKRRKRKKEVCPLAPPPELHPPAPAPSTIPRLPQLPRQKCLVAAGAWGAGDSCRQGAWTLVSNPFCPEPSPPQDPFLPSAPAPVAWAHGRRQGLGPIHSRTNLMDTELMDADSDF

[37] = target: VMAT 1,2; assay: NIMH-PDSP binding affinity panel; settings: read-out: affinity; VMAT 1,2, vesicular monoamine transporter
[38] = target: all other tested biogenic brain receptors, transporters, enzymes, and protein targets; assay: NIMH-PDSP binding affinity panel; settings: all other tested targets except H4R and σ1R
[39] = rodents, blood; cited from earlier work
[40] = over 100 cancer patients including GBM; cited from earlier work
[41] = tested on: cancer animal models; settings: variety of cancer animal models; cited from earlier work
[42] = Lipophilicity by shake flask method; assay type: physicochemical; settings: 1-octanol / phosphate buffer, n = 4
Procedure, shortened: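 The [11C]-labelled test compound was partitioned between 1-octanol and freshly prepared phosphate buffer by shake flask, and the result expressed as log Poct/water.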

[43] = Stability in ethanol–saline formulation; assay type: physicochemical; settings: 5% ethanol–saline formulation, sterile conditions, 4 h, n = 4
Procedure, shortened: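 The stability of the [11C]-labelled test compound was checked by reverse-phase HPLC with photodiode-array and sodium iodide radioactivity detectors.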

[44] = Baseline ex vivo biodistribution; assay type: in vivo, male white mice; settings: mouse brain, followed by gradual washout
[45] = tested on: MT; assay: Blocking biodistribution with cold MPC-6827; assay type: in vivo, male white mice
Procedure, shortened: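 This was a blocking biodistribution. Unlabelled test compound (5 mg/kg iv) was given 20 min before tail-vein injection of the [11C] tracer at 100 ± 20 μCi in 10% ethanol–saline, with no anaesthesia. Tissues were harvested at 30 min, gamma-counted and expressed as %ID/g, with n = 3. Specific binding was taken from blocked versus baseline uptake.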

[46] = tested on: brain MT; assay: microPET imaging in mice, baseline and blocking; assay type: in vivo, athymic nude male mice
Procedure, shortened: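 Mice were anaesthetised and transmission-scanned on a Trifoil PET/CT. The [11C] tracer (50 ± 10 μCi) was given by tail vein, followed by 60 min dynamic acquisition. Images were reconstructed with attenuation correction, Fourier rebinning and filtered back-projection, and summed over 0–60 min. In blocking scans, unlabelled test compound (5 mg/kg iv) was given before the tracer, with n = 3.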

[47] = tested on: brain MT; assay: microPET imaging in rats; assay type: in vivo; settings: male Sprague—Dawley rats, n = 2
Procedure, shortened: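 Anaesthetised Sprague–Dawley rats (n = 2) were transmission-scanned on a Trifoil PET/CT. The [11C] tracer (100 ± 20 μCi) was injected into the tail vein and acquired for 60 min. Reconstruction used attenuation correction, Fourier rebinning and filtered back-projection, and images were summed over 0–60 min.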

[48] = 30 min, MPC-6827 5 mg/kg iv 20 min prior to radioligand, n = 3

With COc1ccc(N(C)c2nc(C)nc3ccccc23)cc1 [MPC-6827] the Ki [1] was > 10 µM, the Ki [2] was > 10 µM and the Ki [3] was > 10 µM. The Ki [4] was > 10 µM, the Ki [5] was > 10 µM and the Ki [6] was > 10 µM. For the same molecule, the Ki [7] was > 10 µM, the Ki [8] was > 10 µM and the Ki [9] was > 10 µM. For the same molecule, the Ki [10] was > 10 µM, the Ki [11] was > 10 µM and the Ki [12] was > 10 µM. The Ki [13] was > 10 µM, the Ki [14] was > 10 µM and the Ki [15] was > 10 µM. The Ki [16] was > 10 µM, the Ki [17] was > 10 µM and the Ki [18] was > 10 µM. The Ki [19] was > 10 µM, the Ki [20] was > 10 µM and the Ki [21] was > 10 µM. For the same molecule, the Ki [22] was > 10 µM, the Ki [23] was > 10 µM and the Ki [24] was > 10 µM. The Ki [25] was > 10 µM, the Ki [26] was > 10 µM and the Ki [27] was > 10 µM. For the same molecule, the Ki [28] was > 10 µM, the Ki [29] was > 10 µM and the Ki [30] was > 10 µM. For the same molecule, the Ki [31] was > 10 µM, the Ki [32] was > 10 µM and the Ki [33] was > 10 µM. For the same molecule, the Ki [34] was > 10 µM, the Ki [35] was > 10 µM and the Ki [36] was > 10 µM. The Ki [37] was > 10 µM, the Ki [38] was > 10 µM and the plasma binding [39] was 98.2%. For the same molecule, the “safety in human subjects” value [40] was “proven to be safe” and the “tumor growth in cancer animal models” value [41] was “suppression of tumor growth”.

In the case of Cc1nc(N(C)c2ccc(O[11CH3])cc2)c2ccccc2n1 [[^11C]MPC-6827], the “log Poct/water” value [42] is reported as 3.8, the stability in formulation [43] is reported as “stable” and the “time of peak brain activity” value [44] is reported as 5 min. The “specific binding in brain” value [45, 48] was 70%, the “specific binding in heart” value [45, 48] was 16% and the “specific binding in lungs” value [45, 48] was 30%. For the same molecule, the “specific binding in muscles” value [45, 48] was 60%, the “specific binding in pancreas” value [45, 48] was 20% and the “specific binding in the rest of the tested regions” value ([45]; 30 min, regions other than brain, muscles, spleen, lungs, pancreas, heart) was “no significant specific binding”. The “displacement of kidney and liver binding” value ([45]; blocking with cold MPC-6827, mice) was “not displaced”, the “ratio of specific to nonspecific binding in brain relative to muscle” value ([45]; brain vs muscle, Figure 1B) was 10 times and the “BBB penetration and brain retention (microPET)” value ([46]; athymic nude male mice, n = 3, 0–60 min) was “penetrates the BBB and shows excellent retention in mouse brain”. For the same molecule, the “radioligand binding in thyroid or salivary gland during blocking (microPET)” value ([46]; blocking with 5 mg/kg MPC-6827, mice) was “displaced”, the “blocking of brain activity (microPET)” value ([46]; iv 5 mg/kg unlabeled MPC-6827, n = 3) was “substantially blocked” and the “BBB penetration and brain retention (microPET)” value [47] was “BBB penetration and excellent retention”.
